Assay outcomes: PubChem BioAssay, several laboratories
Compounds with a hit are over-represented: about 6% of the library has one in this group of screens.
Lung fibro prol = blocks proliferation of human lung fibroblasts; LL 47 human lung fibroblast viability, ATP luminescence; hits give low values; viability, % at 10 µM; 85,000 tested, 1.1% active; AID 719;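 active = viability at or below 50% in the single dose screen; inactive = viability above 50%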;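 also: compound exposure lasted 72 h before the ATP readout; 100% = median luminescence of untreated cell-only wells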
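Test system: LL 47 human lung fibroblasts / Quantity: 1,150 cells in each well / Medium: IMEM growth medium with 15% fetal bovine serum / Incubation: 72 h compound exposure at 37 °C after overnight plating / Detection: CellTiter-Glo luminescence measuring cellular ATP / Read-out: % viability versus median cells-only luminescence / Benchmarks: cell-only wells, no compound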
H69AR growth 86K = growth inhibitors of human H69AR lung tumor cells. viability, % at 10 µM. 85,000 tested, 6% active. H69AR lung tumor viability, ATP luminescence, 72 h; hits give low values;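 active = viability at or below 40%; inactive = viability above 40%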;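 also: multidrug resistant small cell line overexpressing MRP-1 efflux transporter; 100% = mean luminescence of untreated control wells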
PTK2B oligo ant = Pyk2 (human) oligomerization antagonism; Q293 cells, Pyk2 FERM NanoBiT luminescence; hits give low values; Q14289; 99,000 tested, 0.83% active; z-score (the deposit names both 25 µM and 10 µM);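 active = Z-score of -3 or lower, scaled per plate to the spread of control and sample wells; inactive = z-score above -3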;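 also: negative z-score means lost luminescence so less FERM oligomerization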
Target sequence (Q14289 whole entry, looked up): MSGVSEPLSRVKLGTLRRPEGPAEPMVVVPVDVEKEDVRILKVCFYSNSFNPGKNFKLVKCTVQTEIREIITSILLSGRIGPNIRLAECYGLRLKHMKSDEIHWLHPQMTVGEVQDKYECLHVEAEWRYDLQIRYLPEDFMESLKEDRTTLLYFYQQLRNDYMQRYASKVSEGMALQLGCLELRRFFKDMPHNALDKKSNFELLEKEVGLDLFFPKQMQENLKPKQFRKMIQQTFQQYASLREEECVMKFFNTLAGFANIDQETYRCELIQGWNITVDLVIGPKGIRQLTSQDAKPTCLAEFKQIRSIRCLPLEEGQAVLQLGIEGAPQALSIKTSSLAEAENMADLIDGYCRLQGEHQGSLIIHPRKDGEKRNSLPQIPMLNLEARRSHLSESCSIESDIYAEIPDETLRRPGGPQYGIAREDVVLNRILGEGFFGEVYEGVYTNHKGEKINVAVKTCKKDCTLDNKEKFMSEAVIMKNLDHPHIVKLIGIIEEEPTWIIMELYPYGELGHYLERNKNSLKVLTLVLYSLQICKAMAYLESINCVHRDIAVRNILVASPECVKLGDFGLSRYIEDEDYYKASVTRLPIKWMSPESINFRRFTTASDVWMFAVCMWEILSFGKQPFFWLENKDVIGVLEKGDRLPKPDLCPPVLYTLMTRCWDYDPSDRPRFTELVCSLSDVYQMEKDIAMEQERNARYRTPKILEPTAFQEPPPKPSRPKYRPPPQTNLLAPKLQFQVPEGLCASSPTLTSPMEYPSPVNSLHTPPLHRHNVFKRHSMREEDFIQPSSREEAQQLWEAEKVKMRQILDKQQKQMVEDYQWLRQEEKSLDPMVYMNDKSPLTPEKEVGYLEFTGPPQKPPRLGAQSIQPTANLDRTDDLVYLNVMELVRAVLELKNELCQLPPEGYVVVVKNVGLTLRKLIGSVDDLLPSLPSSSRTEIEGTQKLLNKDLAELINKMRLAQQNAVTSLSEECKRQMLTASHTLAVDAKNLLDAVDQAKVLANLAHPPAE
HUVEC prolif 384 = inhibitors of human endothelial cell proliferation; HUVEC proliferation, CellTiter-Glo luminescence, 72 h; hits give low values; viability, % at 10 µM (by protocol); 86,000 tested, 1.1% active;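 active = viability at or below 30%; inactive = viability above 30%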;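 also: 100% = median luminescence of DMSO-only cell control wells on each plate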
cytoskel mod = modifiers of cytoskeleton assembly | HUVEC TNFa F-actin phalloidin imaging, high content | inhibition, % at 2 µM | 91,000 tested, 0.18% active;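 active = inhibition above the batch mean plus 3 SD and confirmed as a hit by visual image inspection, cut at about 30% in these data, passing the limit was not always enough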
Jurkat viability = cytotoxicity toward Jurkat cells; Jurkat E6.1 viability, ATP luminescence, 48 h; inhibition, % at 4 µM; 56,000 tested, 1.2% active;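 active = inhibition above the mean inhibition of all tested compounds plus 3 SD, cut at about 28% in these data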
* hit, by the source's call; x = no result shown.

SMILES | Lung fibro prol | H69AR growth 86K | PTK2B oligo ant | HUVEC prolif 384 | cytoskel mod | Jurkat viability
CC(C)c1ccc(-c2nc(N3CCCC3)nc3n[nH]c(N)c23)cc1 | 75 | 11* | -0.93 | 57 | x | x
Cc1ccsc1C(=O)N1CC(=O)Nc2ccccc21 | 93 | 30* | 0.65 | 89 | -27 | 10
CCOC(=O)Nc1ccc(=O)n(Cc2c(Cl)cccc2Cl)c1 | x | x | 0.32 | x | 15 | x
CC(=O)CSc1nsc(SCC(C)=O)c1C#N | x | 31* | -0.1 | 89 | 1 | x
CCOC(=O)Cc1csc(NC(=O)c2sc3nc4c(C)cc(C)cc4cc3c2N)n1 | x | x | 0.29 | x | -8 | x
CCCCS(=O)CC(O)COCC (centres undefined) | 99 | 102 | 0.02 | 93 | 10 | x
CC1CCCCC1NS(=O)(=O)c1ccc(S(=O)(=O)NCc2ccncc2)cc1 (centres undefined) | 91 | 91 | x | 55 | 16 | 92*
Oc1ccc2ccccc2c1CN1CCN(c2ccccc2)CC1 | 99 | 99 | -0.03 | 86 | x | x
COC(=O)c1c(C(=O)OC)c2ccncn2c1Cl | 99 | 146 | 1.5 | 92 | 3 | x
COC(=O)c1ccccc1NC(=O)c1cccs1 | 99 | 89 | -0.19 | 92 | 11 | -2
Cc1ccc2[nH]c(=O)c(CN(CCN3CCOCC3)C(=O)Nc3ccc(F)cc3)cc2c1 | 96 | 39* | 1.6 | 90 | 7 | 6
COc1ccc(C(=O)NCS(=O)(=O)c2ccc(C)cc2)cc1 | 98 | 94 | 0.71 | 93 | -11 | x
Cc1nc2ccccn2c1-c1csc(NCc2ccco2)n1 | 91 | 78 | 0.54 | 98 | -21 | 32*
O=C(Nc1ccccc1N1CCN(C(=O)c2ccc(Cl)cc2)CC1)c1ccc2c(c1)OCO2 | 101 | 61 | -3.2* | 76 | -10 | -3
COc1ccc(/C(N)=N/OC(=O)c2cccc([N+](=O)[O-])c2)cc1OC | 96 | 68 | 0.61 | 95 | -4 | x
Clc1ccc(C2CC(c3ccccc3)Nc3ncnn32)cc1 (centres undefined) | 83 | 28* | x | 86 | x | 7
O=C(CSc1nc2ccccc2c(=O)n1-c1ccc(F)cc1)NCc1ccco1 | x | x | 0.86 | x | 9 | x
Cc1cc2nc(C3CCN(CC4COc5ccccc5O4)CC3)[nH]c2cc1C (centres undefined) | 91 | 33* | -0.43 | 5.9* | 7 | 2
O=C(CSc1nnc(CN2CCOCC2)n1-c1ccccc1)Nc1ccc(Cl)cc1 | 98 | 95 | 2 | 100 | 5 | 8
O=C(CCS(=O)(=O)Cc1ccccc1)Nc1nc2c(s1)CCCC2 | 63 | 22* | -0.22 | 60 | 1 | 10
CCCCOc1ccc(-c2nnn(CC(=O)NCCc3c[nH]c4ccccc34)n2)cc1 | x | x | 0.02 | x | -49 | x
O=c1[nH]c2cccnc2n1Cc1ccccc1 | 101 | 102 | -0.16 | 106 | 35* | x
O=C(c1oc2ccccc2c1CSCc1ccccc1)N1CCN(c2ncccn2)CC1 | 79 | 62 | -1.4 | 65 | -1 | 1
CCN(CC(=O)Nc1ccc([N+](=O)[O-])cc1OC)c1ccccc1 | x | x | 0.7 | x | 21 | x
COc1ccccc1Oc1nc2c(c(=O)n(Cc3ccccc3F)c(=O)n2C)n1C | 94 | 40* | -1.6 | 91 | 13 | -4
SMILES | Lung fibro prol | H69AR growth 86K | PTK2B oligo ant | HUVEC prolif 384 | cytoskel mod | Jurkat viability
COc1ccc(C2C3=C(CC(C)(C)CC3=O)Oc3ncn(Cc4ccccc4)c(=N)c32)cc1 (centres undefined) | 78 | 85 | -3.7* | 77 | 2 | x
Cc1cc(=O)oc(C)c1C(=O)Nc1c(C)n(C)n(-c2ccccc2)c1=O | 98 | 106 | -0.45 | 101 | 0 | x
CCc1c(C(=O)O)[nH]c2ccc(Br)cc12 | x | x | 0.33 | x | 19 | x
COC(=O)C1=C(O)/C(=C\c2ccc(CNC(=O)C(=O)Nc3ccc(C)c(C)c3)o2)N=C1C | 89 | 40* | 0.35 | 19* | -13 | x
COc1ccc(NC(=O)C2CCN(S(=O)(=O)c3cccnc3)CC2)cc1Cl | 92 | 86 | x | 91 | x | -3
CNC(=O)c1nnn(Cc2ccccc2)c1NC(=O)C(F)(F)F | 97 | 90 | 1.1 | 85 | x | -2
CNc1ccc(Br)cc(C(=O)/C=C/c2cccc(OC)c2OC)c1=O | 85 | 5.3* | 0.02 | 31 | -13 | x
Cc1cccc(C(=O)NNC2=C(C(=O)C(F)(F)F)CCC2)c1O | 65 | 25* | 0.36 | 37 | 17 | x
COc1cc(NC(=O)c2cccs2)c(C(=O)OCC(=O)NC(=O)NC(C)(C)C)cc1OC | 102 | 98 | -2.1 | 88 | -17 | x
C=C(C)CSc1nnc([C@@H](NC(=O)OC(C)(C)C)C(C)CC)o1 (some centres undefined) | 99 | 96 | 0.05 | 101 | -12 | -1
COC(=O)c1c(NC(=O)CN2CCC(C)CC2)c2c(C)cccc2n1C | 93 | 90 | x | 90 | 10 | 2
Cc1nc(NC(C)C)c2cnn(CCc3ccccc3)c2n1 | x | x | -0.37 | x | 3 | x
Cc1csc(OCc2ccc(C#N)cc2)n1 | 92 | 93 | -0.48 | 91 | -22 | -4
Cc1nc2nc(SCC(=O)NCc3ccco3)nn2c(C)c1Cc1c(F)cccc1Cl | 98 | 35* | 0.12 | 68 | 16 | x
CN(CC(=O)Nc1ccc(Cl)cc1)CC(=O)Nc1cc(Cl)ccc1C#N | 85 | 75 | -0.43 | 94 | x | 8
CCOC(=O)C1=C(CSCc2ccccc2)NC(=O)NC1c1cc(C)ccc1C (centres undefined) | 98 | 32* | -2.6 | 94 | -6 | x
CCOC(=O)c1ccccc1NC(=O)Cn1cnc2c(cnn2C(C)(C)C)c1=O | 95 | 37* | -0.61 | 82 | -8 | -6
O=C(COC(=O)CCNS(=O)(=O)c1ccc2c(c1)OCCO2)NC1CCCc2ccccc21 (centres undefined) | 110 | 93 | 1.2 | 101 | x | 3
Cn1c(=O)[nH]c(=O)c2c1nc(CN1CCN(c3cccc(Cl)c3)CC1)n2Cc1ccccc1Cl | 83 | 12* | x | 59 | x | -4
COc1ccc(/C=N/n2cc(-c3ccc(OC)cc3)nc2N)cc1 | 94 | 25* | -0.81 | 84 | 2 | 8
Oc1ccc(CN2CCCCC2)c2cccnc12 | 3.1* | 0.7* | -0.51 | 63 | x | x
Clc1ccc2c(N3CCCC3)ccnc2c1 | 98 | 80 | -0.09 | 104 | 14 | 10
CCC(Sc1nc2cc3c(cc2c(=O)n1Cc1ccco1)OCO3)C(=O)Nc1cccc(OC)c1 (centres undefined) | 36* | 11* | -0.99 | 4.1* | 4 | x
CCN(CC)C(=O)CSc1nc(N)c2c3c(sc2n1)CC(C)CC3 (centres undefined) | 97 | 37* | -1 | 89 | 11 | x
Cc1cc(C)cc(Nc2ncc3c(n2)CCCC3=O)c1 | 105 | 85 | 0.26 | 97 | 8 | 0
N#Cc1ccccc1NC(=O)CSc1nnc(-c2ccccc2O)n1-c1ccccc1 | 90 | 33* | -1.4 | 84 | -6 | 6
Cc1nn(C)c(C)c1NC(=O)CSc1nc(Cc2ccccc2)nc2c1cnn2-c1ccccc1 | 87 | 5.3* | 0.1 | 87 | -25 | 6
COc1cc(-c2nc(-c3ccc(Br)o3)no2)cc(OC)c1OC | 93 | 80 | x | 99 | 9 | -1
COc1cccc(-c2nc(CS(=O)(=O)CC(=O)Nc3cc(C)ccc3C)c(C)o2)c1 | 103 | 20* | x | 95 | -4 | 4
